Source: ChEMBL document CHEMBL3272330, “Synthesis and antimineralocorticoid activities of some 7alpha-cyano and 7alpha-alkoxycarbonylamino steroidal spirolactones” (1976)
Activity calls are given as the source filed them. The calls are words filed in the database; no cut-off is given here.

Assays:
Rattus norvegicus [1] = test: In vivo inhibition of deoxycorticosterone acetate-induced urinary electrolyte effect in ig dosed adrenalectomized rat measured over 4 hrs; assay type: functional, Urine
Outline: (§1)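 Adrenalectomized rats (150-200 g) in groups of four each received 12 µg deoxycorticosterone acetate and 2.5 ml isotonic saline sc before intragastric test compound, with 2.4 mg/rat as the standard level. Urine was collected over 4 h. The value is the median effective dose (mg/rat) giving 50% inhibition of the DCA-induced rise in urinary Na/K ratio.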

Rattus norvegicus [2] = test: In vivo inhibition of deoxycorticosterone acetate-induced urinary electrolyte effect in sc dosed adrenalectomized rat measured over 4 hrs; assay type: functional, Urine
Outline: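 Groups of four adrenalectomized rats (150-200 g) were pretreated sc with 12 µg deoxycorticosterone acetate plus 2.5 ml isotonic saline, then dosed subcutaneously with test compound. The assay ran 4 h. MED (mg/rat) is the dose giving 50% inhibition of the DCA-induced increase in urinary Na/K ratio.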

Rattus norvegicus [3] = test: In vivo inhibition of deoxycorticosterone acetate-induced urinary electrolyte effect in po dosed adrenalectomized rat measured over 4 hrs; assay type: functional, organism-based; details: Urine; outline: as §1

| Compound | MED50 (Rattus norvegicus [1]) [mg] | MED50 (Rattus norvegicus [2]) [mg] | inhibition (Rattus norvegicus [3]) |
| --- | --- | --- | --- |
| CCOC(=O)N[C@@H]1CC2=CC(=O)CC[C@]2(C)[C@H]2CC[C@@]3(C)[C@@H](CC[C@@]34CCC(=O)O4)[C@H]12 | >2.4 | >2.4 |  |
| COC(=O)N[C@@H]1CC2=CC(=O)CC[C@]2(C)[C@H]2CC[C@@]3(C)[C@@H](CC[C@@]34CCC(=O)O4)[C@H]12 | 2 | 0.79 |  |
| C[C@]12CCC(=O)C=C1C[C@@H](C#N)[C@@H]1[C@@H]2CC[C@@]2(C)[C@H]1CC[C@@]2(O)CCC(=O)[O-].[K+] | 2.3 |  | inactive |
| C[C@]12C=CC(=O)C=C1C[C@@H](C#N)[C@@H]1[C@@H]2CC[C@@]2(C)[C@H]1CC[C@@]21CCC(=O)O1 | >2.4 | 2.3 | inactive |
| C[C@]12CC[C@H]3[C@@H]([C@H](C#N)CC4=CC(=O)CC[C@@H]43)[C@@H]1CC[C@@]21CCC(=O)O1 | >2.4 | 1.3 |  |
| C[C@]12CCC(=O)C=C1C[C@@H](C#N)[C@@H]1[C@@H]2CC[C@@]2(C)[C@H]1CC[C@@]21CCC(=O)O1 | >2.4 | 0.39 |  |
| C[C@]12CCC(=O)C=C1C[C@@H](N=C=O)[C@@H]1[C@@H]2CC[C@@]2(C)[C@H]1CC[C@@]21CCC(=O)O1 | >2.4 | >2.4 |  |
